Measured values as given in ChEMBL document CHEMBL5046274, “Identification and Optimization of Novel Small-Molecule Cas9 Inhibitors by Cell-Based High-Throughput Screening” (J Med Chem, 2022).
Each block holds one compound with its values, some of them ahead of it. Active and inactive are the calls of the source. No cut-off for these calls is given here.

Legend:
Streptococcus pyogenes [1] = experiment: Inhibition of Streptococcus pyogenes Cas9 at 500 microM by Cas9 cleavage assay
Method in brief: (§1)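 Recombinant SpyCas9 (5 nM) preincubated with compound in DMSO (final 5% v/v) for 15 min at 37 °C in PBS + 10 mM MgCl2 + 0.02% Triton X-100. Then 6 nM preformed crRNA/tracrRNA gRNA for 5 min, then 1 nM PCR-amplified target DNA for 30 min. Quenched with proteinase K, run on a 1% agarose gel, bands quantified by densitometry. Run in triplicate; IC50 from a four-parameter logistic fit.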

[2] = Inhibition of Streptococcus pyogenes Cas9 by Cas9 cleavage assay; method in brief: as §1
Streptococcus pyogenes [3] = experiment: Inhibition of Streptococcus pyogenes Cas9 assessed as inhibition of Csp9:gRNA complex formation at 200 to 500 uM; conditions: dose 200-500 µM
Streptococcus pyogenes [4] = experiment: Inhibition of Streptococcus pyogenes Cas9 assessed as inhibition of Csp9:gRNA complex formation at 200 uM by EMSA assay
Method in brief: (§2)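 EMSA in PBS + 10 mM MgCl2 + 0.02% Triton X-100. Compound incubated with 200 nM apo-SpyCas9 for 5 min at 37 °C, then 200 nM Atto550-labelled crRNA/tracrRNA gRNA added for 15 min. Complexes resolved on a 6% TBE gel and visualised by fluorescence.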

Streptococcus pyogenes [5] = experiment: Inhibition of Streptococcus pyogenes Cas9 assessed as inhibition of Csp9:gRNA complex formation
Streptococcus pyogenes [6] = experiment: Binding affinity to Streptococcus pyogenes Cas9 by 1D 1H-NMR-WaterLOGSY spectrum analysis
Method in brief: (§3)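 NMR ligand-binding on apo-SpyCas9 with standard pulse sequences. For WaterLOGSY, bound ligands give signals of opposite (negative) phase to non-binders. Alanine is added to the cocktail at the ligand concentration as a phasing reference.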

Streptococcus pyogenes [7] = experiment: Inhibition of Streptococcus pyogenes apo-Cas9 assessed as inhibition of Csp9:gRNA complex formation at 10 to 200 uM by EMSA assay; conditions: dose 10-200 µM; method in brief: as §2
Streptococcus pyogenes [8] = experiment: Binding affinity to Streptococcus pyogenes Cas9 by 1H-19F-(CPMG)-NMR analysis; method in brief: as §3
Streptococcus pyogenes [9] = experiment: Inhibition of Streptococcus pyogenes Cas9 at 200 microM by Cas9 cleavage assay; method in brief: as §1

IC50 [2]: 223 µM
Structure (SMILES): Cc1cc(NS(=O)(=O)c2ccc(-c3cccc(C(=O)N4CCC(C)CC4)c3)cc2)no1

IC50 [2]: 129 µM
Structure (SMILES): Cc1cc(NS(=O)(=O)c2cccc(-c3ccccc3)c2)no1

Activity (Streptococcus pyogenes [9]): inactive
Structure (SMILES): Cc1ccnc(NS(=O)(=O)c2cc(-c3nc(C)c(C(=O)N4CCC(C)CC4)s3)n(C)c2C)c1

Continued, compound first:

Structure (SMILES): Oc1c(C(c2ccccn2)N2CCC(Cc3ccccc3)CC2)cc(Cl)c2cccnc12 (configuration not stated)
Activity (Streptococcus pyogenes [1]): Active

Structure (SMILES): Cc1cc(NS(=O)(=O)c2cc(-c3nc(C)c(C(=O)N4CCC(C)CC4)s3)n(C)c2C)no1
Activity (Streptococcus pyogenes [1]): Active
IC50 [2]: 246 µM
inhibition (Streptococcus pyogenes [3]): Active

Structure (SMILES): CC1CCN(C(=O)c2cccc(-c3ccc(C(F)(F)F)cc3)c2)CC1
IC50 [2]: 28 µM

Structure (SMILES): Cc1cc(NS(=O)(=O)c2cc(-c3ccc(Cl)c(Cl)c3)cc(C(F)(F)F)c2)no1
inhibition (Streptococcus pyogenes [4]): Active
IC50 [2]: 7.02 µM
inhibition (Streptococcus pyogenes [5]): Active
Activity (Streptococcus pyogenes [6]): Active
inhibition (Streptococcus pyogenes [7]): Active
Activity (Streptococcus pyogenes [8]): Active

Structure (SMILES): CC1CCN(C(=O)c2cccc(-c3ccccc3)c2)CC1
IC50 [2]: 28 µM

Structure (SMILES): Cc1cc(NS(=O)(=O)c2cccc(-c3ccc(Cl)c(Cl)c3)c2)no1
IC50 [2]: 14 µM

Structure (SMILES): Cc1cc(NS(=O)(=O)c2ccc(-c3ccccc3)cc2)no1
IC50 [2]: 189 µM
